7 molecules from publication PMC4222540 (Biochemistry, 2014) can be followed below.

The target in data set [1] is T1, cPAH D139E (Chromobacterium violaceum, UniProt P30967, D139E).
T1 sequence (P30967 1-297 D139E): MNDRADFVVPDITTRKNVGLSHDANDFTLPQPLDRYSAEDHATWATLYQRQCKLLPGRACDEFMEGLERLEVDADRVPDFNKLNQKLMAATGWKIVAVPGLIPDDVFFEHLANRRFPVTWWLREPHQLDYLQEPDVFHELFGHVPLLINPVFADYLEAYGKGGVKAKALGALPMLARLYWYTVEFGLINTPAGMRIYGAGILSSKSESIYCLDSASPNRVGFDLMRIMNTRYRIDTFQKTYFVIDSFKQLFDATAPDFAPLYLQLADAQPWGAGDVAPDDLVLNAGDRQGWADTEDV
The data set can be described thus: Steady-state kinetics of phenylalanine hydroxylation. The following applies: read-out: KM (DMPH), DMPH4 varied at saturated Phe (1 mM), 20 °C, pH 7.4. Format: biochemical.

For data set [2], the target named is T2, cPAH D139N (Chromobacterium violaceum, UniProt P30967, D139N).
T2 sequence (P30967 1-297 D139N): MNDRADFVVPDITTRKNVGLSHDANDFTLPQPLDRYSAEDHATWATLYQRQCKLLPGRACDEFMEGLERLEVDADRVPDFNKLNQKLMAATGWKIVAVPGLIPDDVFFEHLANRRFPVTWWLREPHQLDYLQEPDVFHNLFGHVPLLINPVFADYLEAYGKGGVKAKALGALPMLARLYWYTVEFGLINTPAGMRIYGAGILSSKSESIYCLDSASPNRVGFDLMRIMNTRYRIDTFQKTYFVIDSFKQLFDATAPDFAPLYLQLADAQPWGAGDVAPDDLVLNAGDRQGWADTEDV
Described as above. Format: biochemical. The conditions noted are these: read-out: KM (DMPH), DMPH4 varied at saturated Phe (1 mM), 20 °C, pH 7.4.

Data set [3] addresses T3, cPAH D139A (Chromobacterium violaceum, UniProt P30967, D139A).
T3 sequence (P30967 1-297 D139A): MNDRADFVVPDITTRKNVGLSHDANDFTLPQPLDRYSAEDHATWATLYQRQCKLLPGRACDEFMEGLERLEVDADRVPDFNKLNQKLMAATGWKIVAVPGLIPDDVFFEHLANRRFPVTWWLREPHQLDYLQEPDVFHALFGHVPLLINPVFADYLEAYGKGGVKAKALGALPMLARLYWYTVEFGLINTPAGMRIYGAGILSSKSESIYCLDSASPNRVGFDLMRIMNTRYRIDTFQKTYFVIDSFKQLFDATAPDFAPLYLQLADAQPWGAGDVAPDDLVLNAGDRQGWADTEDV
Described as above. Format: biochemical. The conditions noted are these: read-out: KM (DMPH), DMPH4 varied at saturated Phe (1 mM), 20 °C, pH 7.4.

In a further data set the target is T4, wild-type cPAH (Chromobacterium violaceum, UniProt P30967).
T4 sequence (P30967 1-297): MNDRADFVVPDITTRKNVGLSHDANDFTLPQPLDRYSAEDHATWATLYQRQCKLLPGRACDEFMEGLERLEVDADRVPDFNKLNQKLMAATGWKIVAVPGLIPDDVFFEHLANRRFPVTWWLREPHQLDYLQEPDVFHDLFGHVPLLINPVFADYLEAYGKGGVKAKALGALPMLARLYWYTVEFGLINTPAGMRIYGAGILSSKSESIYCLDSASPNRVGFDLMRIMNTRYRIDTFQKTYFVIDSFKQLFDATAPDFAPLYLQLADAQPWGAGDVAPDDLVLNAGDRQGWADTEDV
As to the kind of experiment: ITC, Fe. Format: binding. The conditions noted are these: anaerobic, 25 °C, 2.5 mM TCEP. The essentials: (§1)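 Untagged cPAH (wild type or Asp139 point mutant), expressed from pET3a and purified by anion-exchange and size-exclusion chromatography, in apo form. Anaerobic ITC under argon at 25 °C: 500 μM ferrous ammonium sulfate in dialysis buffer with 2.5 mM TCEP titrated into 50 μM protein containing 2.5 mM TCEP. 18 injections of 2 μL, 180 s apart.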
A general note: In ITC the heat of successive injections is recorded.

Data set [4] concerns the target T3, cPAH D139A. As to the kind of experiment: ITC, Fe. Format: binding. The essentials:
as §1

Data set [5] deals with T2, cPAH D139N. As to the kind of experiment: ITC, Fe. Format: binding. The conditions noted are these: anaerobic, 25 °C, 2.5 mM TCEP. The essentials:
as §1

Another data set has as its target T5, cPAH D139K (Chromobacterium violaceum, UniProt P30967, D139K).
T5 sequence (P30967 1-297 D139K): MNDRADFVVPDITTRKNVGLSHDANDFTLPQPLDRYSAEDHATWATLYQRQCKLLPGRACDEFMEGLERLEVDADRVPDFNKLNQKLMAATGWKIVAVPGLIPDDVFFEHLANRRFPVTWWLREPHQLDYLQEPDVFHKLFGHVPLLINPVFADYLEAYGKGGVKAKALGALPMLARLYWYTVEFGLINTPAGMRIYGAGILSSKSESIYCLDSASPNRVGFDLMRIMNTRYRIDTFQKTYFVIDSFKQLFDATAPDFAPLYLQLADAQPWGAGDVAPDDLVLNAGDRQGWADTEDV
As to the kind of experiment: ITC, Fe. Format: binding. In a few lines:
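Untagged apo cPAH D139K, purified by anion-exchange and size-exclusion chromatography. Anaerobic ITC under argon at 25 °C with 2.5 mM TCEP in titrant and in 50 μM protein. FeSO4 titrated at 10-fold excess (500 μM) and again at 20-fold excess over protein. 18 injections of 2 μL, 180 s apart.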

In data set [6] the target is T1, cPAH D139E. The data set can be described thus: ITC, Fe. Format: binding. In a few lines: as §1
Data set [7] can be described thus: Steady-state kinetics: turnover. The conditions noted are these: for fold lower kcat relative to wild-type cPAH / kcat: enzyme variant as labelled; for kcat: DMPH4 cofactor, 20 °C, pH 7.4. Format: biochemical, Chromobacterium violaceum. The essentials:
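Phenylalanine hydroxylation followed by tyrosine formation at 275 nm (ε275 = 1405 L mol−1 cm−1) at 20 ± 1 °C. Enzyme ranged from 1 μM (wild type) to 30 μM (D139A), with 5-fold molar excess of ferrous ammonium sulfate, 5 mM DTT and 1000 units/mL catalase in 0.1 M O2-saturated Na-HEPES, pH 7.4. DMPH4 was varied at 1 mM Phe, and Phe was varied at 350 μM DMPH4. Triplicates were fit to Michaelis–Menten and reported as mean ± SD of three independent experiments.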

[8] abbreviates: 20-fold excess of FeSO4, anaerobic, 25 °C, 2.5 mM TCEP.

Usually Km stands for the concentration of substrate that gives half-maximal velocity. As to `CC1Nc2nc(N)[nH]c(=O)c2NC1C` (centres unmarked) [DMPH, 6,7-dimethyl-5,6,7,8-tetrahydropterine], the values for the Michaelis constant (Km) on cPAH D139E [1], at cPAH D139N [2] and on cPAH D139A [3] were 236 ± 38 µM, 262 ± 41 µM and 254 ± 47 µM, respectively.
Usually Kd stands for the free concentration of one partner at which half of the binding sites on the other are occupied at equilibrium, for simple one-to-one binding. Turning to `O=S(=O)([O-])[O-].O=S(=O)([O-])[O-].[Fe+2].[NH4+].[NH4+]` [Fe(II), ferrous ammonium sulfate], the equilibrium dissociation constant (Kd) is 151 ± 30 nM on wild-type cPAH; 944 ± 170 nM on cPAH D139A [4] (anaerobic, 25 °C, 2.5 mM TCEP); 139 ± 60 nM on cPAH D139N [5]; 76500 ± 700 nM at cPAH D139K (setting [8]); 479 ± 170 nM on cPAH D139E [6] (anaerobic, 25 °C, 2.5 mM TCEP). In addition, the “N (ITC stoichiometry)” value was 0.8 on wild-type cPAH; 0.9 on cPAH D139A [4] (anaerobic, 25 °C, 2.5 mM TCEP); 0.7 at cPAH D139N [5]; 1 on cPAH D139K (setting [8]); 0.8 on cPAH D139E [6] (anaerobic, 25 °C, 2.5 mM TCEP). Moreover, the ΔH result at wild-type cPAH was “–4.0 ± 0.1 kcal mol^–1”; at cPAH D139A [4] (anaerobic, 25 °C, 2.5 mM TCEP), “–2.5 ± 0.1 kcal mol^–1”; on cPAH D139N [5] it was “–4.5 ± 0.3 kcal mol^–1”; at cPAH D139K (setting [8]) it was 1.4 ± 0.6 kcal mol^–1; at cPAH D139E [6] (anaerobic, 25 °C, 2.5 mM TCEP), “–1.5 ± 0.1 kcal mol^–1”. The ΔS at wild-type cPAH amounted to 18 cal mol^–1; at cPAH D139A [4] (anaerobic, 25 °C, 2.5 mM TCEP), 19 cal mol^–1; on cPAH D139N [5], 16 cal mol^–1; at cPAH D139K (setting [8]) it was 23 cal mol^–1; at cPAH D139E [6] (anaerobic, 25 °C, 2.5 mM TCEP), 24 cal mol^–1. In addition, the entries for the “fold increase in Kd for iron vs wild type” value on cPAH D139A [4] and at cPAH D139E [6] were ~6 fold and ~4 fold, respectively. Further, at cPAH D139K, the “fold reduction in binding affinity for iron vs wild type” value is ~500 fold. The “iron binding (ITC isotherm)” value on cPAH D139K (10-fold excess of FeSO4 (500 µM)) is on record as “no binding was observed”.

B1: D139N (protein, UniProt P30967 1-297, looked up, variant D139N)
Phenylalanine-4-hydroxylase: MNDRADFVVPDITTRKNVGLSHDANDFTLPQPLDRYSAEDHATWATLYQRQCKLLPGRACDEFMEGLERLEVDADRVPDFNKLNQKLMAATGWKIVAVPGLIPDDVFFEHLANRRFPVTWWLREPHQLDYLQEPDVFHNLFGHVPLLINPVFADYLEAYGKGGVKAKALGALPMLARLYWYTVEFGLINTPAGMRIYGAGILSSKSESIYCLDSASPNRVGFDLMRIMNTRYRIDTFQKTYFVIDSFKQLFDATAPDFAPLYLQLADAQPWGAGDVAPDDLVLNAGDRQGWADTEDV
Take B1: in data set [7], the “fold lower kcat relative to wild-type cPAH” value is listed as ~16 fold and the kcat stood at 1.2 ± 0.1 s^–1.

B2: D139K (protein, UniProt P30967 1-297, looked up, variant D139K)
Phenylalanine-4-hydroxylase: MNDRADFVVPDITTRKNVGLSHDANDFTLPQPLDRYSAEDHATWATLYQRQCKLLPGRACDEFMEGLERLEVDADRVPDFNKLNQKLMAATGWKIVAVPGLIPDDVFFEHLANRRFPVTWWLREPHQLDYLQEPDVFHKLFGHVPLLINPVFADYLEAYGKGGVKAKALGALPMLARLYWYTVEFGLINTPAGMRIYGAGILSSKSESIYCLDSASPNRVGFDLMRIMNTRYRIDTFQKTYFVIDSFKQLFDATAPDFAPLYLQLADAQPWGAGDVAPDDLVLNAGDRQGWADTEDV
As to B2, the “catalytic activity (hydroxylation of phenylalanine to tyrosine)” value in data set [7] (nonenzymatic amounts of protein required for minimal tyrosine formation) was “inactive”.

B3: wild type: wild-type phenylalanine hydroxylase from Chromobacterium violaceum (cPAH) (protein, UniProt P30967 1-297, looked up)
Phenylalanine-4-hydroxylase: MNDRADFVVPDITTRKNVGLSHDANDFTLPQPLDRYSAEDHATWATLYQRQCKLLPGRACDEFMEGLERLEVDADRVPDFNKLNQKLMAATGWKIVAVPGLIPDDVFFEHLANRRFPVTWWLREPHQLDYLQEPDVFHDLFGHVPLLINPVFADYLEAYGKGGVKAKALGALPMLARLYWYTVEFGLINTPAGMRIYGAGILSSKSESIYCLDSASPNRVGFDLMRIMNTRYRIDTFQKTYFVIDSFKQLFDATAPDFAPLYLQLADAQPWGAGDVAPDDLVLNAGDRQGWADTEDV
For the molecule B3, in data set [7], the kcat was 18.6 ± 0.1 s^–1.

B4: D139A (protein, UniProt P30967 1-297, looked up, variant D139A)
Phenylalanine-4-hydroxylase: MNDRADFVVPDITTRKNVGLSHDANDFTLPQPLDRYSAEDHATWATLYQRQCKLLPGRACDEFMEGLERLEVDADRVPDFNKLNQKLMAATGWKIVAVPGLIPDDVFFEHLANRRFPVTWWLREPHQLDYLQEPDVFHALFGHVPLLINPVFADYLEAYGKGGVKAKALGALPMLARLYWYTVEFGLINTPAGMRIYGAGILSSKSESIYCLDSASPNRVGFDLMRIMNTRYRIDTFQKTYFVIDSFKQLFDATAPDFAPLYLQLADAQPWGAGDVAPDDLVLNAGDRQGWADTEDV
As to B4, in data set [7], the “fold lower kcat relative to wild-type cPAH” value was ~100 fold and the kcat is given as 0.19 ± 0.01 s^–1.

B5: D139E (protein, UniProt P30967 1-297, looked up, variant D139E)
Phenylalanine-4-hydroxylase: MNDRADFVVPDITTRKNVGLSHDANDFTLPQPLDRYSAEDHATWATLYQRQCKLLPGRACDEFMEGLERLEVDADRVPDFNKLNQKLMAATGWKIVAVPGLIPDDVFFEHLANRRFPVTWWLREPHQLDYLQEPDVFHELFGHVPLLINPVFADYLEAYGKGGVKAKALGALPMLARLYWYTVEFGLINTPAGMRIYGAGILSSKSESIYCLDSASPNRVGFDLMRIMNTRYRIDTFQKTYFVIDSFKQLFDATAPDFAPLYLQLADAQPWGAGDVAPDDLVLNAGDRQGWADTEDV
Regarding B5, in data set [7], the “fold lower kcat relative to wild-type cPAH” value is listed as 10 fold and the kcat was determined as 1.9 ± 0.1 s^–1.
